Data set [1] concerns the target Aurora kinase B/Inner centromere protein (Homo sapiens, UniProt Q96GD4). Kind of data set: Inhibition of human recombinant aurora B/INCENP complex after 120 mins by IMAP fluorescence polarization assay. In kind it is protein-complex assay.
In data set [2] the test system is A549. Description: Cell cycle arrest in human A549 cells assessed as sub-2N DNA accumulation at 5 times EC50 after 48 hrs by FACS analysis relative to control. In kind it is functional. An outline of the steps: (§1)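 A549 lung tumour cells treated at 5× the compound's EC50 from the cell proliferation assay, alongside a DMSO control. Cell cycle profile read after 48 h by FACS. Values are the percentage of cells with sub-2N, 2N, 2N to 4N, 4N and >4N DNA content.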

Data set [3] concerns A549. Kind of data set: Cell cycle arrest in human A549 cells assessed as 2N DNA accumulation at 5 times EC50 after 48 hrs by FACS analysis relative to control. In kind it is functional. An outline of the steps: as §1
The subject of data set [4] is A549. Kind of data set: Cytotoxicity against human A549 cells in presence of 10% human serum. In kind it is functional, cell-based. An outline of the steps:
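A549 cell proliferation assay run in 10% human serum. EC50 values are averages of at least two experiments, in nM.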

Data set [5] has as its target Aurora kinase B (Homo sapiens, UniProt Q96GD4). Description: Inhibition of aurora B assessed as inhibition of histone H3 phosphorylation by ELISA based cellular mechanistic assay. An outline of the steps: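 Cellular mechanistic assay: ELISA measuring intracellular Aurora B activity through phosphorylation of histone H3, an Aurora B-specific substrate. IC50 values are averages of at least two experiments.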

The target of data set [6] is T1, Aurora kinase A/Targeting protein for Xklp2 (Homo sapiens, UniProt O14965).
T1 sequence (O14965 whole entry): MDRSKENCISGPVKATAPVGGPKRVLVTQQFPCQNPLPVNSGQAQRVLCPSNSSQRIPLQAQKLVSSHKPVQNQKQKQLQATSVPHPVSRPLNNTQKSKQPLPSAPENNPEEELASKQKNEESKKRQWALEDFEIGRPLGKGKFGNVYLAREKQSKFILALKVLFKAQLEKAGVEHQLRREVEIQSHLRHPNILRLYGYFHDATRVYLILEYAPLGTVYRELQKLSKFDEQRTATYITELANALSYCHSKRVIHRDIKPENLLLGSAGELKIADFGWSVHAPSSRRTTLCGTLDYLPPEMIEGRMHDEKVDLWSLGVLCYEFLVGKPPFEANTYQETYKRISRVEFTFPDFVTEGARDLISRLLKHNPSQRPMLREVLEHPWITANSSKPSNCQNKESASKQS
T1 sequence (Q9ULW0 whole entry): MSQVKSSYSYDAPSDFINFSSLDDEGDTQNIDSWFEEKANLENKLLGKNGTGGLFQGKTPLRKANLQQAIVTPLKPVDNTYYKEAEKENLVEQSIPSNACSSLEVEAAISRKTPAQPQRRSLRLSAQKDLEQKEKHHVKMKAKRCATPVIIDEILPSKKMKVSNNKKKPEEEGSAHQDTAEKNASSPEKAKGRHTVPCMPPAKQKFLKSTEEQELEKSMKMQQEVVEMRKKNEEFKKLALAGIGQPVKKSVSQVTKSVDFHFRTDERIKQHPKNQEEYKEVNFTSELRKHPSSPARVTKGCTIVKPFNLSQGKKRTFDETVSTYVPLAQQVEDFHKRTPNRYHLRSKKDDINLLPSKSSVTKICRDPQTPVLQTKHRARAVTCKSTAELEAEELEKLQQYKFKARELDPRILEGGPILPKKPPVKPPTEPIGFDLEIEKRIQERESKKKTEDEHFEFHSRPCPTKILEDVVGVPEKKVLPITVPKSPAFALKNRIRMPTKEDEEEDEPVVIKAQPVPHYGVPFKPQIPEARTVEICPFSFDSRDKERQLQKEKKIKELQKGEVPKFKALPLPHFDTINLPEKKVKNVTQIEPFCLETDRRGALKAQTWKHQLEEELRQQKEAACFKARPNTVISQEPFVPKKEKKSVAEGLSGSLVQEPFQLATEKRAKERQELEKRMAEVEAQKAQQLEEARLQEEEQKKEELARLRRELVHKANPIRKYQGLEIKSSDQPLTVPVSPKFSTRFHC
Description: Inhibition of human recombinant aurora A/TPX2 complex after 120 mins by IMAP fluorescence polarization assay. In kind it is protein-complex assay.

Data set [7] has as its system A549. Description: Cell cycle arrest in human A549 cells assessed as 2N to 4N DNA accumulation at 5 times EC50 after 48 hrs by FACS analysis relative to control relative to control. In kind it is functional. An outline of the steps:
as §1

Data set [8] has as its system A549. Kind of data set: Cell cycle arrest in human A549 cells assessed as greater than 4N DNA accumulation at 5 times EC50 after 48 hrs by FACS analysis relative to control. In kind it is functional. An outline of the steps:
as §1

Data set [9] deals with A549. Kind of data set: Cell cycle arrest in human A549 cells assessed as 4N DNA accumulation at 5 times EC50 after 48 hrs by FACS analysis relative to control. In kind it is functional. An outline of the steps:
as §1

The subject of data set [10] is A549. Description: Cell cycle arrest in human A549 cells assessed as multipolar spindle accumulation at 37 nM after 24 hrs by immunofluorescent staining microscopy. In kind it is functional, cell-based. An outline of the steps: (§2)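 A549 tumour cells treated at 12, 37 or 110 nM for 24 h. Cells stained with α-tubulin antibody for mitotic spindles, pericentrin antibodies for centrosomes, and […] for DNA. Mitotic phenotype scored by immunofluorescence.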

The test system of data set [11] is A549. Kind of data set: Cell cycle arrest in human A549 cells assessed as malformed bipolar and monopolar spindle mixture accumulation at 110 nM after 24 hrs by immunofluorescent staining microscopy. In kind it is functional, cell-based. An outline of the steps: as §2
Data set [12] has as its system A549. Kind of data set: Cell cycle arrest in human A549 cells assessed as multipolar spindle accumulation at 12 nM after 24 hrs by immunofluorescent staining microscopy. In kind it is functional, cell-based. An outline of the steps:
as §2

The nature of data set [13]: Blood clearance in po dosed rat. In kind it is ADME, organism-based. The note with it: whole blood.
For data set [14], the system named is Rattus norvegicus. Description: Dose normalized AUC in po dosed rat. In kind it is ADME, organism-based. The settings on record: in vivo.
Data set [15] in a line: Oral bioavailability in rat. The settings on record: in vivo. In kind it is ADME, organism-based.

Active and inactive are the calls of the source. The rule behind the calls is not given here.

Aurora kinase B, sequence (Q96GD4 whole entry): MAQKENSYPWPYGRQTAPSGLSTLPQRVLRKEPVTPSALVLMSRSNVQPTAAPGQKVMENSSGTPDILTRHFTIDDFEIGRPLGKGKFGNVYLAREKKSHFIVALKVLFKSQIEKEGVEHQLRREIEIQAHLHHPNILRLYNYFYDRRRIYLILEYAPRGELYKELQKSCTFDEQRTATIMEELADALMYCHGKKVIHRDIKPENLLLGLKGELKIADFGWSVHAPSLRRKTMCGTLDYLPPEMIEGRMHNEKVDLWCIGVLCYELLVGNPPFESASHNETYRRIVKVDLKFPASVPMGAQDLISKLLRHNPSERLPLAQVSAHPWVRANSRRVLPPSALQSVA
Aurora kinase B/Inner centromere protein, sequence (Q96GD4 whole entry): as above
Aurora kinase B/Inner centromere protein, sequence (Q9NQS7 whole entry, further chain): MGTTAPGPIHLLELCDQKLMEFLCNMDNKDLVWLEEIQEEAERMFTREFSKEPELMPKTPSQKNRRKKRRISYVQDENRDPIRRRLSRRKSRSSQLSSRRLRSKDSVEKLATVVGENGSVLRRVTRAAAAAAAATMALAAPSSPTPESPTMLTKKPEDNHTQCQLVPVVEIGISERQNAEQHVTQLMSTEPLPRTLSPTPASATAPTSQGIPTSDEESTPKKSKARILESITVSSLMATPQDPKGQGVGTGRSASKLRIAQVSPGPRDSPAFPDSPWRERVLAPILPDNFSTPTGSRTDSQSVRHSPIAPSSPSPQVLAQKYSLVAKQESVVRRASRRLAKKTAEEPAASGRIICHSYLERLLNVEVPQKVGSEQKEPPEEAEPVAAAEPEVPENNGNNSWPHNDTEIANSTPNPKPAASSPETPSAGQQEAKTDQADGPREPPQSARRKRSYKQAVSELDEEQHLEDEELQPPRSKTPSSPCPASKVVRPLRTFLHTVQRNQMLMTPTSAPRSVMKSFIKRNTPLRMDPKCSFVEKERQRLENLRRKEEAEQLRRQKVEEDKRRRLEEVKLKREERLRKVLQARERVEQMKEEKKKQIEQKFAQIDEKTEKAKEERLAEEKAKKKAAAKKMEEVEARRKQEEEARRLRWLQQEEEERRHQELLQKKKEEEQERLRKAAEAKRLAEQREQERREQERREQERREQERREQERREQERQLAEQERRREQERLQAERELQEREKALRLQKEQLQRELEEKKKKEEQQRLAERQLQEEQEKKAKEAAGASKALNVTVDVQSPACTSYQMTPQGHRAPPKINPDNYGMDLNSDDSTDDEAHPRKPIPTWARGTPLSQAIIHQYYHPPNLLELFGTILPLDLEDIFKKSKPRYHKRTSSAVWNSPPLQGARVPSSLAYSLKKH

As for `CN(C)Cc1cccc(-c2cc3c(-c4cnn(C)c4)ccnc3[nH]2)c1`, the figures for the IC50 in [1] (read-out: IC50), in data set [5] and in data set [6] were 5.7 nM, 104 nM and 128 nM, respectively. Moreover, the Activity is recorded as 36% in data set [2]; 13% in [3]; 4% in data set [7]; 3% in data set [8]; 43% in data set [9]. Besides, the EC50 in data set [4] was 134 nM.

Take `CCn1cc(-c2ccnc3[nH]ccc23)c(-c2ccc(NC(=O)N(C)C)cc2)n1`: the results for the IC50 in data set [1] (read-out: IC50) and in [6] were 26 nM and more than 10000 nM, respectively. In addition, the 50% effective concentration (EC50) in data set [4] was found to be 1530 nM.

For `CN(C)Cc1cccc(-c2cc3c(-c4cnn(C)c4)c(Cl)cnc3[nH]2)c1`, the outcome in [10] and in data set [11] was Active. Further, the IC50 turned out to be 0.51 nM in data set [1] (read-out: IC50), 67 nM in data set [5] and 6.2 nM in data set [6]. Also, the Activity is 34% in data set [2]; 6% in [3]; 4% in data set [7]; 30% in data set [8]; 26% in data set [9]. In addition, the EC50 in data set [4] was 21 nM.

`c1cc(-c2cn[nH]c2)c2cc[nH]c2n1`: the results for the IC50 in data set [1] (read-out: IC50), in data set [5] and in [6] were 782 nM, 13400 nM and 584 nM, respectively. Moreover, the EC50 in data set [4] was 2570 nM.

As for `CN(C)Cc1ccc(-c2cc3c(-c4cnn(C)c4)c(Cl)cnc3[nH]2)cc1`, the result in data set [10] and in [12] was Active. Moreover, the values for the IC50 in data set [1] (read-out: IC50), in [5] and in data set [6] were 0.61 nM, 9 nM and 7.9 nM, respectively. In addition, the Activity in data set [2] is reported as 27%; in data set [3], 14%; in [7], 5%; in data set [8] it was 15%; in data set [9] it was 40%. In addition, the EC50 in data set [4] is 13 nM.

For the compound `CCn1cc(-c2ccnc3[nH]ccc23)c(-c2ccc(NC(=O)Nc3ccccc3)cc2)n1`, the IC50 in data set [1] (read-out: pIC50 (converted)) is 2 nM.

As for `CN(C)Cc1ccc(-c2cc3c(-c4cnn(C)c4)ccnc3[nH]2)cc1`, the IC50 was 5.9 nM in data set [1] (read-out: IC50), 169 nM in [5] and 76 nM in data set [6]. Moreover, the Activity in data set [2] is 30%; in [3], 32%; in data set [7], 7%; in data set [8], 2%; in [9] it was 29%. In addition, the CL/F in [13] turned out to be 86 mL/min/kg. In addition, in [4], the EC50 came to 24 nM. The same compound came in with an AUC in data set [14] of 139 ng·h/mL/mg/kg. In data set [15], this compound registered a bioavailability of 72%.

Take `CCn1cc(-c2ccnc3[nH]c(-c4cccc(CN(C)C)c4)cc23)c(-c2ccc(NC(=O)N(C)C)cc2)n1` [GSK-1070916]: the results for the IC50 in data set [1] (read-out: IC50) and in data set [5] were 3.2 nM and 32 nM, respectively. Further, the Activity in data set [2] is on record as 21%; in data set [3], 6%; in data set [7] it was 3%; in [8] it was 47%; in data set [9], 23%. For the same compound, in data set [4], the EC50 turned out to be 7 nM.

Consider `Cn1cc(-c2ccnc3[nH]ccc23)cn1`, for which the results for the IC50 in [1] (read-out: IC50), in data set [5] and in data set [6] were 802 nM, 6160 nM and 982 nM, respectively. The EC50 in [4] turned out to be 11700 nM.
